One experiment deals with B16-F10. The experiment in a line: Antitumor activity against mouse B16F10 cells assessed as inhibition of cell proliferation after 48 hrs by MTT assay. It counts as functional, cell-based. Conditions: B16-F10, 48 h. A digest of the protocol:
(§1)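 Cells grown to log phase in RPMI 1640 with 10% FBS, seeded at 2×10^4 cells/mL and preincubated 24 h at 37 °C, 5% CO2. Compounds at preset concentrations added (6 wells), celecoxib as positive reference, 48 h exposure. MTT (2.5 mg/mL in PBS) for 4 h, then SDS/isobutanol/HCl extraction overnight at 37 °C. OD read at 570 nm. Triplicate wells per concentration, at least three independent runs.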

In a further experiment the test system is A549. The experiment in a line: Antitumor activity against human A549 cells assessed as inhibition of cell proliferation after 48 hrs by MTT assay. It counts as functional, cell-based. Conditions: A549, 48 h. A digest of the protocol:
as §1
(Tetrazolium assays rely on reduction of a dye to a coloured formazan, in cell work by metabolically active cells.)

For another experiment, the system named is MCF7. The experiment can be described thus: Antitumor activity against human MCF7 cells assessed as inhibition of cell proliferation after 48 hrs by MTT assay. It counts as functional, cell-based. Conditions: MCF7, 48 h. Put shortly:
as §1

Experiment [1] has as its target T1, Prostaglandin G/H synthase 2 (Homo sapiens, UniProt P35354).
T1 sequence (P35354 whole entry): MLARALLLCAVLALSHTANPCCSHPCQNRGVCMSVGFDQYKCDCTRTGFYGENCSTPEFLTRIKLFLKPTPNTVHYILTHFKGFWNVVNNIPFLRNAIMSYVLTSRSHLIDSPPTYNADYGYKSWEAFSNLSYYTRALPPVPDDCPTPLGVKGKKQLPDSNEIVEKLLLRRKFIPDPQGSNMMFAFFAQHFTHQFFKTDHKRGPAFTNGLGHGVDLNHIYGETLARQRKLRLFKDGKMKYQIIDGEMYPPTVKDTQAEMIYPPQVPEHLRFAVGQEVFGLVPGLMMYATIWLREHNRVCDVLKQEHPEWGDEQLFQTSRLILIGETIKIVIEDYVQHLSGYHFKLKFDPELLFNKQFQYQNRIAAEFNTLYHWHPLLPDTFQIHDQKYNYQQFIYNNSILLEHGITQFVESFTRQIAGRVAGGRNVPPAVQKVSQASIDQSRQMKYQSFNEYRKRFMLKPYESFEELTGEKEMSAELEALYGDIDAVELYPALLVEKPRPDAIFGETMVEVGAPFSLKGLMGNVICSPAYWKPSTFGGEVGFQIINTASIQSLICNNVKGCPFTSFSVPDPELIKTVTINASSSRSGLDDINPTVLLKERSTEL
The experiment can be described thus: Inhibition of COX-2 (unknown origin) by chemiluminescence assay.

Experiment [2] concerns the target T2, Prostaglandin G/H synthase 2 (Mus musculus, UniProt Q05769).
T2 sequence (Q05769 whole entry): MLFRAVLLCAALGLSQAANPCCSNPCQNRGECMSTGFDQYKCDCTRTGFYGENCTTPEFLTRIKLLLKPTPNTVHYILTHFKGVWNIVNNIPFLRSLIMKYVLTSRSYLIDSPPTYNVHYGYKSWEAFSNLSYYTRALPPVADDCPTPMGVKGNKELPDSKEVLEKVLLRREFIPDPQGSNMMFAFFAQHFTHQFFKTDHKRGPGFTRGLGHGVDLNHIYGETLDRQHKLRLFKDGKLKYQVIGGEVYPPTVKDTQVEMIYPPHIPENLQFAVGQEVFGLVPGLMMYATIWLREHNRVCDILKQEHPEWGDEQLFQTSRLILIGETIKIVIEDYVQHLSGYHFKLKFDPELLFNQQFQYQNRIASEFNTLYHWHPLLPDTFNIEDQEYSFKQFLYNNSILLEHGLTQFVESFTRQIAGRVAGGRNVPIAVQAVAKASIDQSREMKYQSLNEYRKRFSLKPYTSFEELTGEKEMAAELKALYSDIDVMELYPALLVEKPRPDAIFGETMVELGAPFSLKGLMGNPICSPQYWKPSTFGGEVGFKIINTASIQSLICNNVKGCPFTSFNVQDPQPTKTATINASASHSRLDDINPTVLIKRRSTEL
The experiment can be described thus: Inhibition of COX-2 in mouse RAW264.7 cells assessed as decrease in LPS-induced PGE2 production. It counts as cell-based.

In experiment [3] the target is Prostaglandin G/H synthase 1 (Homo sapiens, UniProt P23219). The experiment can be described thus: Inhibition of COX-1 (unknown origin) by chemiluminescence assay.

Some results are limits rather than exact numbers.

Chain of Prostaglandin G/H synthase 1 (P23219 whole entry): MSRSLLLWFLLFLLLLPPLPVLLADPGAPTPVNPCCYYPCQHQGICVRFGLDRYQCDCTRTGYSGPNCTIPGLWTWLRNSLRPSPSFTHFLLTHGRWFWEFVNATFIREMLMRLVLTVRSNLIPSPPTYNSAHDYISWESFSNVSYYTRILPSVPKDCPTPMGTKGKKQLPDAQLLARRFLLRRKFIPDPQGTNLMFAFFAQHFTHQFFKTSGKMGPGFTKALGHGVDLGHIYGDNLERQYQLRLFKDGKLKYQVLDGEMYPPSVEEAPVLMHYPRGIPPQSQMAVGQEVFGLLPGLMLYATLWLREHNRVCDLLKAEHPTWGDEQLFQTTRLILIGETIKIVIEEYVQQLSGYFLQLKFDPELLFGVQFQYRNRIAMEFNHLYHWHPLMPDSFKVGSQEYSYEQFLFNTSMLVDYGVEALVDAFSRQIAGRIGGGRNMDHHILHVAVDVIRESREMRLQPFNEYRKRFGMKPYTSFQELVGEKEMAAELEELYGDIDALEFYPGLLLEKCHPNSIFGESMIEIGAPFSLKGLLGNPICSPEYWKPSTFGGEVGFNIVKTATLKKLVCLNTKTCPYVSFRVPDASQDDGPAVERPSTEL

As to `COc1ccc(/C=C/c2cc(OC)cc(OC)c2/C=C/C(=O)N2CC(C)CC(C)C2)cc1` (centres undefined), the IC50 – broadly, the concentration that gives 50% inhibition – with B16-F10 was determined as 3.26 µM; in the experiment on A549, 2.27 µM; in the experiment on MCF7 it was 1.57 µM; in experiment [1], 1.98 µM; in experiment [2], 0.58 µM; in experiment [3], 45.1 µM.

On to `COc1ccc(/C=C/c2cc(OC)cc(OC)c2/C=C/C(=O)NCc2ccco2)cc1`, for which the IC50 worked out at 10.1 µM in the experiment on B16-F10; 6.42 µM in the experiment with A549; 5.42 µM in the experiment on MCF7; 9.67 µM in experiment [1]; 3.15 µM in experiment [2]; 29.1 µM in experiment [3].

Regarding `CCCCCCN(CCCCCC)C(=O)/C=C/c1c(/C=C/c2ccc(OC)cc2)cc(OC)cc1OC`, the IC50 was 8.02 µM in the experiment on B16-F10; 5.34 µM in the experiment with A549; 4.03 µM with MCF7; 9.08 µM in experiment [1]; 3.1 µM in experiment [2]; more than 50 µM in experiment [3].

Take `CCCN(CCC)C(=O)/C=C/c1c(/C=C/c2ccc(OC)cc2)cc(OC)cc1OC`: the IC50 in the experiment on B16-F10 was 5.98 µM; in the experiment on A549 it was 5.58 µM; with MCF7 it was 2 µM; in experiment [1] it was 8.06 µM; in experiment [2], 3.88 µM; in experiment [3], 45.9 µM.

As to `CCNC(=O)/C=C/c1c(/C=C/c2ccc(OC)cc2)cc(OC)cc1OC`, the IC50 in the experiment with B16-F10 came to 6.99 µM; in the experiment with A549, 7.86 µM; in the experiment on MCF7, 7.06 µM; in experiment [1], 12.4 µM; in experiment [2], 7.06 µM; in experiment [3], 35.4 µM.

For the compound `COc1ccc(/C=C/c2cc(OC)cc(OC)c2/C=C/C(=O)N2CCSCC2)cc1`, the IC50 in the experiment with B16-F10 came out at 8.1 µM; in the experiment with A549, 5.4 µM; with MCF7, 2.76 µM; in experiment [1], 8.01 µM; in experiment [2], 3.18 µM; in experiment [3], 45.2 µM.

As to `CCCCCCNC(=O)/C=C/c1c(/C=C/c2ccc(OC)cc2)cc(OC)cc1OC`, the half-maximal inhibitory concentration (IC50) in the experiment on B16-F10 came out at 7.18 µM; with A549, 6.23 µM; in the experiment with MCF7, 5.53 µM; in experiment [1], 8.99 µM; in experiment [2], 5.01 µM; in experiment [3] it was 34.7 µM.

In the case of `COc1ccc(/C=C/c2cc(OC)cc(OC)c2/C=C/C(=O)NCCCl)cc1`, the IC50 was found to be 3.45 µM with B16-F10; 2 µM in the experiment on A549; 2.3 µM with MCF7; 1.36 µM in experiment [1]; 0.45 µM in experiment [2]; 32.3 µM in experiment [3].

`CCN(CC)C(=O)/C=C/c1c(/C=C/c2ccc(OC)cc2)cc(OC)cc1OC`: the IC50 was 3.98 µM in the experiment on B16-F10; 3.35 µM in the experiment with A549; 6.55 µM with MCF7; 4.67 µM in experiment [1]; 2.15 µM in experiment [2]; more than 50 µM in experiment [3].

Regarding `COc1ccc(/C=C/c2cc(OC)cc(OC)c2/C=C/C(=O)N2CCN(C)CC2)cc1`, the IC50 with B16-F10 is 5.67 µM; in the experiment with A549 it was 4.51 µM; in the experiment with MCF7, 2.29 µM; in experiment [1], 5.78 µM; in experiment [2], 1.62 µM; in experiment [3], 39.1 µM.

`COc1ccc(/C=C/c2cc(OC)cc(OC)c2/C=C/C(=O)N2CCC(c3ccccc3)CC2)cc1`: the 50% inhibitory concentration (IC50) is 9.18 µM in the experiment on B16-F10; 6.69 µM in the experiment on A549; 4.23 µM with MCF7; 8.57 µM in experiment [1]; 3.55 µM in experiment [2]; more than 50 µM in experiment [3].

As to `COc1ccc(/C=C/c2cc(OC)cc(OC)c2/C=C/C(=O)N2CCCC2)cc1`, the IC50 in the experiment with B16-F10 is 9.28 µM; with A549 it was 6.35 µM; in the experiment with MCF7, 4.2 µM; in experiment [1], 8.87 µM; in experiment [2] it was 3.76 µM; in experiment [3], more than 50 µM.

As to `COc1ccc(/C=C/c2cc(OC)cc(OC)c2/C=C/C(=O)N2CCC(C)CC2)cc1`, the IC50 with B16-F10 is 7.76 µM; in the experiment with A549 it was 7.2 µM; in the experiment with MCF7, 6.45 µM; in experiment [1], 10.3 µM; in experiment [2], 8.09 µM; in experiment [3] it was more than 50 µM.

Turning to `CCCCCCCCNC(=O)/C=C/c1c(/C=C/c2ccc(OC)cc2)cc(OC)cc1OC`, the IC50 with B16-F10 is 8.06 µM; in the experiment with A549, 8.66 µM; with MCF7, 4.28 µM; in experiment [1], 20.1 µM; in experiment [2], 13.8 µM; in experiment [3] it was more than 50 µM.

Regarding `CCCCN(CCCC)C(=O)/C=C/c1c(/C=C/c2ccc(OC)cc2)cc(OC)cc1OC`, the IC50 in the experiment with B16-F10 is 9.03 µM; in the experiment on A549, 6.16 µM; in the experiment on MCF7, 3.99 µM; in experiment [1], 10.1 µM; in experiment [2], 4.12 µM; in experiment [3], more than 50 µM.

As to `CCCNC(=O)/C=C/c1c(/C=C/c2ccc(OC)cc2)cc(OC)cc1OC`, the half-maximal inhibitory concentration (IC50) is 9.08 µM in the experiment with B16-F10; 5.17 µM in the experiment on A549; 5.61 µM in the experiment with MCF7; 6.75 µM in experiment [1]; 2.08 µM in experiment [2]; more than 50 µM in experiment [3].

As to `C#CCNC(=O)/C=C/c1c(/C=C/c2ccc(OC)cc2)cc(OC)cc1OC`, the IC50 is 8.28 µM in the experiment with B16-F10; 6.93 µM in the experiment on A549; 4.56 µM in the experiment with MCF7; 9.08 µM in experiment [1]; 5.08 µM in experiment [2]; more than 50 µM in experiment [3].

On to `COc1ccc(/C=C/c2cc(OC)cc(OC)c2/C=C/C(=O)NC(C)(C)C)cc1`, for which the half-maximal inhibitory concentration (IC50) with B16-F10 is 7.98 µM; in the experiment on A549, 8.67 µM; in the experiment on MCF7, 13.6 µM; in experiment [1], 11.1 µM; in experiment [2], 5.29 µM; in experiment [3], more than 50 µM.

Turning to `COc1ccc(/C=C/c2cc(OC)cc(OC)c2/C=C/C(=O)O)cc1`, the IC50 in the experiment on B16-F10 was 6.78 µM; in the experiment on A549, 5.46 µM; in the experiment with MCF7, 6.1 µM; in experiment [1], 6.89 µM; in experiment [2] it was 3.01 µM; in experiment [3], more than 50 µM.

`COc1ccc(/C=C/c2cc(OC)cc(OC)c2/C=C/C(=O)N2CCC(Cl)CC2)cc1`: the IC50 was determined as 4.69 µM in the experiment on B16-F10; 2.08 µM in the experiment on A549; 4.95 µM in the experiment on MCF7; 1.45 µM in experiment [1]; 0.46 µM in experiment [2]; 40.6 µM in experiment [3].

For the compound `COc1ccc(/C=C/c2cc(OC)cc(OC)c2/C=C/C(=O)NC2CC2)cc1`, the IC50 in the experiment with B16-F10 is 10.2 µM; with A549, 8.81 µM; in the experiment with MCF7 it was 3.94 µM; in experiment [1] it was 13 µM; in experiment [2], 7.05 µM; in experiment [3], more than 50 µM.

For `CCCCCN(CCCCC)C(=O)/C=C/c1c(/C=C/c2ccc(OC)cc2)cc(OC)cc1OC`, the IC50 in the experiment on B16-F10 is 9.27 µM; in the experiment on A549, 7.49 µM; in the experiment with MCF7 it was 6.13 µM; in experiment [1] it was 16.4 µM; in experiment [2], 7.19 µM; in experiment [3], more than 50 µM.

As to `COc1ccc(/C=C/c2cc(OC)cc(OC)c2/C=C/C(=O)Nc2cc(OC)c(OC)c(OC)c2)cc1`, the IC50 in the experiment on B16-F10 was 8.15 µM; in the experiment with A549, 5.14 µM; in the experiment on MCF7, 7.01 µM; in experiment [1], 6.66 µM; in experiment [2], 2.1 µM; in experiment [3] it was more than 50 µM.

In the case of `COc1ccc(/C=C/c2cc(OC)cc(OC)c2/C=C/C(=O)N2CCCC(C)C2)cc1` (centres undefined), the IC50 was 8.25 µM with B16-F10; 5.82 µM with A549; 11.9 µM in the experiment on MCF7; 7.09 µM in experiment [1]; 3.16 µM in experiment [2]; more than 50 µM in experiment [3].

For the origin of these results see ChEMBL document CHEMBL2331353, “Synthesis and biological evaluation of some novel resveratrol amide derivatives as potential anti-tumor agents” (Eur J Med Chem, 2013).
